Active and inactive are the calls of the source. The rule behind the calls is not given here.
How the values were obtained:
[1] = test system: Herpes simplex virus unknown type; experiment: Antiviral activity against Herpes simplex virus; format: functional
[2] = test system: Human immunodeficiency virus; experiment: Antiviral activity against HIV; format: functional, organism-based
Sindbis virus = experiment: Antiviral activity against Sindbis virus; format: functional, organism-based
Influenza A virus = experiment: Antiviral activity against Influenza virus; format: functional
[3] = (§1) Antiviral activity against Human coronavirus 229E infected in human embryonic lung fibroblast cells assessed as reduction in virus-induced cytopathic effect incubated for 5 days by MTS cell viability assay; format: functional, cell-based; details: 120 h
Method in brief: (§2)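 Confluent HEL cell cultures given serial compound dilutions together with HCoV-229E at MOI 100 and held 5 days at 35 °C. Virus-induced CPE was scored by microscopy. MTS reagent was then added and absorbance at 490 nm read 24 h later. EC50 was taken from the MTS or microscopic read-out and CC50 from MTS. SI = CC50/EC50, both by MTS. Mean ± SEM of three independent experiments.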

[4] = test system: Respiratory syncytial virus; experiment: Antiviral activity against Respiratory syncytial virus; format: functional, organism-based
Punta Toro virus = experiment: Antiviral activity against Punta Toro virus; format: functional, organism-based
Human adenovirus 2 = experiment: Antiviral activity against Adenovirus; format: functional
Vaccinia virus = experiment: Antiviral activity against Vaccinia virus; format: functional, organism-based; details: Orthopoxvirus vaccinia
[5] = test system: Vesicular stomatitis virus; experiment: Antiviral activity against Vesicular stomatitis virus; format: functional, organism-based
[6] = Cytotoxicity against mock-infected human embryonic lung fibroblast cells incubated for 5 days by MTS assay; format: cell-based; details: time 5 day; method in brief: as §2
Coxsackievirus B4 = experiment: Antiviral activity against Coxsackie B4 virus; format: functional, organism-based
[7] = as §1, with “Selectivity index, ratio of CC50 for cytotoxicity against mock-infected human embryonic lung fibroblast cells incubated for 5 days by MTS assay to EC50 for antiviral” for “Antiviral”; format: toxicity, cell-based; details: time 5 day, read-out: Ratio CC50/EC50; method in brief: as §2
Human respirovirus 3 = experiment: Antiviral activity against Parainfluenza-3 virus; format: functional, organism-based
[8] = Antiviral activity against Human coronavirus 229E infected in human embryonic lung fibroblast cells assessed as reduction in virus-induced cytopathic effect incubated for 5 days by microscopy; format: functional, cell-based; details: 120 h; method in brief: as §2
Yellow fever virus = experiment: Antiviral activity against Yellow fever virus; format: functional, organism-based
Reovirus sp. = experiment: Antiviral activity against Reovirus-1; format: functional, organism-based

Row | SMILES | Activity [1] | Activity [2] | Activity (Sindbis virus) | Activity (Influenza A virus) | EC50 [3] [µM] | Activity [4] | Activity (Punta Toro virus) | Activity (Human adenovirus 2) | Activity (Vaccinia virus) | Activity [5] | CC50 at 120 h [6] [µM] | Activity (Coxsackievirus B4) | selectivity ratio at 120 h [7] | Activity (Human respirovirus 3) | EC50 [8] [µM] | Activity (Yellow fever virus) | Activity (Reovirus sp.)
1 | C=C(C)[C@@H]1CC[C@]2(C(=O)O)CC[C@]3(C)[C@H](CC[C@@H]4[C@@]5(C)Cc6nnn(Cc7ccco7)c6C(C)(C)[C@@H]5CC[C@]43C)[C@@H]12 | inactive | inactive | inactive | inactive | 2.6 | inactive | inactive | inactive | inactive | inactive | 20 | inactive | 8 | inactive | 1.1 | inactive | inactive
2 | C=C(C)[C@@H]1CC[C@]2(C(=O)O)CC[C@]3(C)[C@H](CC[C@@H]4[C@@]5(C)CCC(=O)C(C)(C)[C@@H]5CC[C@]43C)[C@@H]12 [BETUNOLIC ACID] |  |  |  |  | > 100 |  |  |  |  |  | > 100 |  |  |  | > 100 |  | 
3 | C=C(C)[C@@H]1CC[C@]2(C(=O)O)CC[C@]3(C)[C@H](CC[C@@H]4[C@@]5(C)Cc6nnn(Cc7ccc(F)cc7)c6C(C)(C)[C@@H]5CC[C@]43C)[C@@H]12 | inactive | inactive | inactive | inactive | 2.2 | inactive | inactive | inactive | inactive | inactive | 9.3 | inactive | 4 | inactive | 0.88 | inactive | inactive
4 | C=C(C)[C@@H]1CC[C@]2(CO)CC[C@]3(C)[C@H](CC[C@@H]4[C@@]5(C)CC[C@H](O)C(C)(C)[C@@H]5CC[C@]43C)[C@@H]12 [BETULIN] |  |  |  |  | > 100 |  |  |  |  |  | 7.6 |  |  |  | 11 |  | 
5 | C=C(C)[C@@H]1CC[C@]2(C(=O)O)CC[C@]3(C)[C@H](CC[C@@H]4[C@@]5(C)Cc6nnn(Cc7ccc8c(c7)OCO8)c6C(C)(C)[C@@H]5CC[C@]43C)[C@@H]12 | inactive | inactive | inactive | inactive | 1.9 | inactive | inactive | inactive | inactive | inactive | 15 | inactive | 8 | inactive | 1.5 | inactive | inactive
6 | C=C(C)[C@@H]1CC[C@]2(C(=O)O)CC[C@]3(C)[C@H](CC[C@@H]4[C@@]5(C)Cc6nnn(CCCCCCC)c6C(C)(C)[C@@H]5CC[C@]43C)[C@@H]12 | inactive | inactive | inactive | inactive | 2 | inactive | inactive | inactive | inactive | inactive | 16 | inactive | 8 | inactive | 1.1 | inactive | inactive
7 | C=C(C)[C@@H]1CC[C@]2(C(=O)O)CC[C@]3(C)[C@H](CC[C@@H]4[C@@]5(C)Cc6nnn(Cc7ccc(N(C)C)cc7)c6C(C)(C)[C@@H]5CC[C@]43C)[C@@H]12 | inactive | inactive | inactive | inactive | 0.54 | inactive | inactive | inactive | inactive | inactive | 16 | inactive | 31 | inactive | 0.51 | inactive | inactive
8 | C=C(C)[C@@H]1CC[C@]2(C(=O)O)CC[C@]3(C)[C@H](CC[C@@H]4[C@@]5(C)Cc6nnn(CC7CCCCC7)c6C(C)(C)[C@@H]5CC[C@]43C)[C@@H]12 | inactive | inactive | inactive | inactive | 13 | inactive | inactive | inactive | inactive | inactive | 79 | inactive |  | inactive | 14 | inactive | inactive
9 | C=C(C)[C@@H]1CC[C@]2(C(=O)O)CC[C@]3(C)[C@H](CC[C@@H]4[C@@]5(C)Cc6nnn(Cc7cccc8[nH]ccc78)c6C(C)(C)[C@@H]5CC[C@]43C)[C@@H]12 | inactive | inactive | inactive | inactive | 0.092 | inactive | inactive | inactive | inactive | inactive | 2.4 | inactive | 27 | inactive | 0.1 | inactive | inactive
10 | C=C(C)[C@@H]1CC[C@]2(C(=O)O)CC[C@]3(C)[C@H](CC[C@@H]4[C@@]5(C)Cc6nnn(Cc7cc(OC)c(OC)c(OC)c7)c6C(C)(C)[C@@H]5CC[C@]43C)[C@@H]12 | inactive | inactive | inactive | inactive | 1.9 | inactive | inactive | inactive | inactive | inactive | 10 | inactive | 5 | inactive | 1.6 | inactive | inactive
11 | C=C(C)[C@@H]1CC[C@]2(C(=O)O)CC[C@]3(C)[C@H](CC[C@@H]4[C@@]5(C)Cc6nnn(CCc7c[nH]c8ccccc78)c6C(C)(C)[C@@H]5CC[C@]43C)[C@@H]12 | inactive | inactive | inactive | inactive | 0.56 | inactive | inactive | inactive | inactive | inactive | 3.2 | inactive | 6 | inactive | 0.24 | inactive | inactive
12 | CC(C)[C@@H]1CC[C@]2(C)CC[C@]3(C)[C@H](CC[C@@H]4[C@@]5(C)Cc6nnn([C@@H](C)c7ccccc7)c6C(C)(C)[C@@H]5CC[C@]43C)[C@@H]12 | inactive | inactive | inactive | inactive |  | inactive | inactive | inactive | inactive | inactive |  | inactive |  | inactive |  | inactive | inactive
13 | C=C(C)[C@@H]1CC[C@]2(C(=O)O)CC[C@]3(C)[C@H](CC[C@@H]4[C@@]5(C)Cc6nn[nH]c6C(C)(C)[C@@H]5CC[C@]43C)[C@@H]12 | inactive | inactive | inactive | inactive | 4.3 | inactive | inactive | inactive | inactive | inactive | 8.3 | inactive | 1.9 | inactive | 3.4 | inactive | inactive
14 | C=C(C)[C@@H]1CC[C@]2(C(=O)O)CC[C@]3(C)[C@H](CC[C@@H]4[C@@]5(C)Cc6nnn(Cc7ccc(C)cc7)c6C(C)(C)[C@@H]5CC[C@]43C)[C@@H]12 | inactive | inactive | inactive | inactive | 6.2 | inactive | inactive | inactive | inactive | inactive | 57 | inactive | 9 | inactive | 3.3 | inactive | inactive

Source: ChEMBL document CHEMBL4808183, “Betulonic Acid Derivatives Interfering with Human Coronavirus 229E Replication via the nsp15 Endoribonuclease” (J Med Chem, 2021)
